Tested on: MS2 coat protein
Assay: apparent Kd, MS2 coat protein; higher = weaker binding; RNA-MaP array; FMN 200 µM where present
Method in brief: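 On Illumina sequencing-chip clusters, designs were transcribed by stalled E. coli RNA polymerase and titrated with SNAP-549-labelled MS2 coat protein (0.7 or 1.5 nM, doubling to 3 µM), without and then with constant ligand, in 100 mM Tris-HCl pH 7.5, 80 mM KCl, 4 mM MgCl2, BSA, DTT, yeast tRNA and Tween-20. Apparent Kd is the median of filtered per-cluster curve fits to green signal normalised to red-channel RNA signal and control-cluster median Fmax.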

[1] = designed as: ON switch for flavin mononucleotide, no ligand
[2] = ligand present: flavin mononucleotide, designed as: ON switch for flavin mononucleotide
[3] = designed as: OFF switch for flavin mononucleotide, no ligand
[4] = ligand present: flavin mononucleotide, designed as: OFF switch for flavin mononucleotide

Sequence	apparent Kd [1] [nM]	apparent Kd [2] [nM]	apparent Kd [3] [nM]	apparent Kd [4] [nM]
GCGAUUUUGUAAGGAUAUACACGAGUUUUAAGUGUAGAAGGUGCUUACAUGAGGAUCACCCAUGUAUAAAUGUAUAAUAGUCGC	9.14	8.18	–	–
GGAUUACAUGAGGAUCACCCAUGUGAGGAUAUCGAUGUCCUCAAUCAAGUGCGGGACUCGAGAAGGCACUUGGA	–	–	70.3	30.9
UGGAUGGUAUGAGGAUAUGCGCGUGAAACGCGCGCAGAAGGCAUGUCAAUAGACAUGAGGAUCACCCAUGUACUAUCCAUCCAA	114	9.65	–	–
AGUGGCUACACAGGAUAUCCCAGCCUCUUGGUGGGAGAAGGGUGAGGUCAGAGACAUGAGGAUCACCCAUGUCUUACAGGAGGA	15.8	8.33	–	–
UUGGACGUCGUAGGAUAUGUAGGAUAUUCCUACAUGAGGAUCACCCAUGUUGACAUGGAAGAAGGACAGAAGGACAAUGUCCAU	414	7.5	–	–
GGCGGGCGGGAGGAUAUUCGGGCUGUUUGGCUUGGAGAAGGCUCGACAUGAGGAUCACCCAUGUUUGGGUCGUC	–	–	18	37.8
GCUUGUGAAGGAUAUACUGGCGGCAUGCGCUCGGCACGCGCACAUGAGGAUCACCCAUGUAGAAGGUCAAACGU	–	–	22.4	22.8
CUACUUAGCCAGAAGGCAAGAGGUACAUGAGGAUCACCCAUGUAGUGAUUGAGGAUAUGGCAAGGUUCUAUGGUGCGUCUAGCC	7.53	5.12	–	–
CCCGUGUGAGGAUAUCGUUCGCUUGGCGUUUGUCGGGUGGGCGAGAAGGUACAUGAGGAUCACCCAUGUGCGGG	–	–	172	422
AUAUGGGCCCAGAAGGUGCCAGCGAGAGCUGCACAUGAGGAUCACCCAUGUUGUCGGUGACGACGCAAGGAUAUGGGCCCAUAU	22.1	6.26	–	–
AAAAAACAUGAGGAUCACCCAUGUAAAAAAAAUAGAGGAUAUGGGUGAUCCAAAAAAAAACCAGAAGGCUAAAAAA	18.2	16.6	–	–
CACUCGUGUCUAGGAUAUGAGUGACAAGCGCGAGAUUUUCUCACCGCUAGCUCAGAAGGAGACAUGAGGAUCACCCAUGUAAGG	–	–	165	20.3
GACAAUCUAUCUGAGGAUAUCAUGAAAAAAACAUGAGGAUCACCCAUGUGCAGGAAAACUGCAUAUGAGAAGGCAGAUAGAUUGA	708	28.7	–	–
GGCGGACGAAACAUGAGGAUCACCCAUGUGUUAUAAUUAAUAUAGGAUAUGUUUAUACUUUUUGGGCAGAAGGAUGAUAAUGCC	18.5	16.2	–	–
AAUAUGAGCUGGAAUAUAAACCUCACAUGAGGAUCACCCAUGUAGGAUAUCAGCACGAUAAGUGCUGAGAAGGACAACCAGCUC	–	–	15.1	17.1
AAAAAACAUGAGGAUCACCCAUGUCAGGAUAUCCUAAAAAAAAAAAAAAAAAAAAAAAGGAGAAGGGACAUAAA	–	–	119	309
UGGUAACAUGAGGAUCACCCAUGUCAGGAUAUCAGGAAGAGGAGAGGAGAGGAGAAGAUGAGAAGGGACUAUAU	–	–	27.2	21.9
GUCGGAUGUAUAGGAUAUCGACUGGAUAACAGUCGAGAAGGAUACAUGAGGAUCACCCAUGUAAUAAUAAUAAUAAUAACCGAC	–	–	12.8	24.6
AUCCGGCGUGUAGGAUAUGGAAAAGAUUAGAAACCAGAAGGACAUGAGGAUCACCCAUGUACAUGUAAACAGUCAUCACCGGAA	–	–	12.2	35.1
AUGCCUUAUGUAGGAUAUGCAUAGAGUUGCUAUGCAGAAGGACAUGAGGAUCACCCAUGUAUGUAUACCUUACAUAUCUGGCAU	–	–	8.34	30.8
CGCCGACAUGAGGAUCACCCAUGUCACAACUGGUCAGGAUAUGGUAUGAUUUGGCUAUUGCCAGAAGGGACCUCAG	50.5	21	–	–
GUACUACAUGAGGAUCACCCAUGUCAGGAUAUGUGAAUUUCAUCAAAAGAUGAAAUUCGUAGAAGGGACAGUAC	–	–	22.2	29.4
GGAUAGGACAGAGGAUAUACGUGCUAGAGAUACGAGCAAAAUUUCCUCACAUGAGGAUCACCCAUGUAGAAGGCUGUCCUAUCG	–	–	32.5	578
UAUGGUUAAGUCAGGAUAUGCUCAUAGAGGUCUGUGCAGAAGGGACAUGAGGAUCACCCAUGUAUGGUCGUGUU	–	–	254	237

Sequence	apparent Kd [1] [nM]	apparent Kd [2] [nM]	apparent Kd [3] [nM]	apparent Kd [4] [nM]
AAAACAUGAGGAUCACCCAUGUAAAGAUCGGUUAAUAGAGGUGAGGAUAUACGAACUUUUGGGUAGUAGAAGGCACUGGGUACA	58.1	44	–	–
GUUGGCUGAGGAUAUGCUUGCAUGCUUUUGUGUUGCGGGUGACAUGAGGAUCACCCAUGUAGAAGGUGGUCGGC	–	–	1040	817
UUUAGGAGUCAAGGAUAUGCUACCGUUUCGGUAGCAGAAGGUGAUCACAUGAGGAUCACCCAUGUAUGCAUGCGUGAGCGUGCU	50.1	623	–	–
CCCAUGUUAGGAUAUCGGCUCCGCCGUUCCACAUGGCGCUCCGAGAAGGAACAUGAGGAUCACCCAUGUAAAGA	–	–	39.1	140
AGAUAACACCAGAAGGACAUGAGGAUCACCCAUGUAGGAUAUGGGCAUCACUCGAGAAAGAAAAGACCAAGUGGACACAUGGUC	147	11	–	–
UCGAGUCAUGAGAAGGGCUGAUGUUACAUGAGGAUCACCCAUGUCAUGGGCAGGAUAUCAUUGACACGGCUGUACCUCUCUUAA	107	19.3	–	–
UCGCUGCGAGGAUAUACGUGCGCGCGCGCGCGCGCGCGCGUACAUGAGGAUCACCCAUGUAGAAGGCGCGCUGC	–	–	17.1	17.1
ACUCUACAUGAGGAUCACCCAUGUCGAGCCCAUCAAGGAUAUGGGUCUUGAUCGCGGGUGCCAGAAGGUGAUGGUU	43.9	47.1	–	–
GUAGCAUACCGAGGAUAUUCAUACCGGAAACGGACAUGAGGAUCACCCAUGUAGCGAAAGCUUUGGGAGAAGGCGGAAUGCUAC	905	33.9	–	–
AACAGUACAGGAUAUACAUGAGGAUCACCCAUGUGAGCUUUAAGUGCCGUAGCACAAAGUAGAAGGGUACUGGA	–	–	24.4	91.8
CCGAAUAUGCAGGAUAUCGUAUCGGAAACGAUACGAGAAGGGUAAACAUGAGGAUCACCCAUGUUCCUUAACGG	–	–	20.6	22.2
AGUGUCAUCGAGAAGGCCUCAUUAACAUGAGGAUCACCCAUGUAAUAUGGGAGGAUAUCGAUGAUACAGCUACGUUUCGUAGCA	216	55.2	–	–
UCGGCGCGAGGAUAUACGUUUGCGCUUUUUCGUUUUUGUGUACAUGAGGAUCACCCAUGUAGAAGGCGCGCCGC	–	–	16.4	19.8
ACAAGGCAUGUAGGAUAUCCAUUGCGUCGCGAUGGAGAAGGACAACACACAUGAGGAUCACCCAUGUGAUCACCCAUGUCGUGU	–	–	356	418
CUGUCGAUAUCAGGAUAUCGUUUACAUACAUGAGGAUCACCCAUGUAGAUGAUCAGCCUAAUAUACGAGAAGGGAUAACGAUAG	10.2	9.04	–	–
UUGAUGUCAGGAUAUGCUUAAUAUAUUUUAUUAUAAUAUAUACAUGAGGAUCACCCAUGUAGAAGGGACAUUAU	–	–	29.1	25.7
UACAUGAGGAUCACCCAUGUUUUGUCGUGUAUGGUAUUUAUCUAGGAUAUCAUUUUAGUUAGUUAUGAGAAGGAGAAUAUUAAU	–	–	32.2	31.6
UAUAUAUAGUAAGGAUAUAUAUUUUUUUUUUAAAUAGAAGGUACAGACAUGAGGAUCACCCAUGUUAUAAUAUGGACAUGUGGA	–	–	99	136
GUUAGUUAAGGAUAUACUGGGAGCUGCGGCGUCUCGCCGCAACAUGAGGAUCACCCAUGUAGAAGGUGGCCAUU	–	–	765	425
UCUGCCGCCGUGAGGAUAUGCCCGCGCGCCCGCGGGCAGAAGGCACAUGAGGAUCACCCAUGUCCCGCGGCUUU	–	–	15.1	39.5
AAUAACAGAGGAUAUACUGUUUUAUGUAUUUAUUAUUUUAAACAUGAGGAUCACCCAUGUAGAAGGCUGAAUAA	–	–	21.9	18.6
GCACGGCAUGUAGGAUAUGCAUAGCAUUGCUAUGCAGAAGGACAUGAGGAUCACCCAUGUAUGUAUUCCAUACAUUUCCCGUGC	–	–	5.5	7.65
AACAGUAGAGGAUAUACAUGAGGAUCACCCAUGUGAUAAUUACGUGGCGUACCACGAUGUAGAAGGCUACUGGA	–	–	144	36.2
GGGUUCAUCGGAGGAUAUCAUGUAAAUACAUGAGGAUCACCCAUGUCGAUGGAGACAUCGGAGAUUGAGAAGGCCGAUGUACCG	186	9.18	–	–

From the EternaBench riboswitch data
